Assay results taken from ChEMBL document CHEMBL1629563, “Pharmacokinetic and safety evaluation of BILR 355, a second-generation nonnucleoside reverse transcriptase inhibitor, in healthy volunteers” (Antimicrob Agents Chemother, 2008).

Assays:
[1] = AUC (0 to last) in healthy human at 12.5 mg, po administered as single dose coadministered with 100 mg of ritonavir; type: ADME, organism-based; parameters: dose 12.5 mg, time 0 - last, route oral; conditions: plasma
How it was run: (§1)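 Healthy male volunteers, fasted. Ritonavir 100 mg given 10 h before and again together with single oral BILR 355 in PEG solution. EDTA plasma sampled predose to 144 h. LC-MS/MS assay after protein precipitation. Noncompartmental analysis, AUC by linear up/log down trapezoidal rule; Vss = CL/F·(MRTp.o. − 1/Ka).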

[2] = Apparent oral clearance in healthy human at 5 mg, po administered as single dose coadministered with 100 mg of ritonavir; type: ADME, organism-based; conditions: in vivo; how it was run: as §1
Homo sapiens [3] = experiment: Toxicity in healthy human assessed as occurrence of abdominal pain at 12.5 mg, po administered as single dose relative to control; type: organism-based, Abdomen; conditions: in vivo
Homo sapiens [4] = experiment: Toxicity in healthy human assessed as occurrence of vomiting at 12.5 mg, po administered as single dose relative to control; type: organism-based; conditions: in vivo
[5] = Half life in healthy human at 25 mg, po administered as single dose coadministered with 100 mg of ritonavir; type: ADME, organism-based; conditions: in vivo
Homo sapiens [6] = experiment: Toxicity in healthy human assessed as occurrence of palpitations at 1 mg, po administered as single dose relative to control; type: organism-based; conditions: in vivo
[7] = AUC (0 to last) in healthy human at 87.5 mg, po administered as single dose coadministered with 100 mg of ritonavir; type: ADME, organism-based; parameters: dose 87.5 mg, route oral, time 0 - last; conditions: plasma; how it was run: as §1
Homo sapiens [8] = experiment: Toxicity in healthy human assessed as occurrence of frequent bowel movements at 12.5 mg, po administered as single dose relative to control; type: organism-based; conditions: in vivo
[9] = Renal clearance in healthy human at 37.5 mg, po administered as single dose coadministered with 100 mg of ritonavir by high-pressure liquid chromatography-tandem mass spectrometry/mass spectrometry method; type: ADME, organism-based, Kidney; conditions: in vivo, read-out: CL_renal (converted)
Homo sapiens [10] = experiment: Toxicity in healthy human assessed as occurrence of constipation at 50 mg, po administered as single dose relative to control; type: organism-based; conditions: in vivo
[11] = Apparent volume of distribution in terminal phase in healthy human at 5 mg, po administered as single dose; type: ADME, organism-based; conditions: in vivo, read-out: Vz/F
How it was run: (§2)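 Single fasting oral dose of BILR 355 in PEG solution with 200 ml tap water, given to healthy males. Standard breakfast came 60-90 min after the dose. EDTA plasma was sampled predose to 144 h, stored below −18°C and assayed by LC-MS/MS after protein precipitation. Noncompartmental analysis gave Vz/F. Vss/F = CL/F·(MRTp.o. − 1/Ka), with Ka from compartmental modelling.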

[12] = Renal clearance in healthy human at 5 mg, po administered as single dose by high-pressure liquid chromatography-tandem mass spectrometry/mass spectrometry method; type: ADME, organism-based, Kidney; conditions: in vivo, read-out: CL_renal (converted)
Homo sapiens [13] = experiment: Toxicity in healthy human assessed as occurrence of frequent bowel movements at 100 mg, po administered as single dose relative to control; type: organism-based; conditions: in vivo
Homo sapiens [14] = experiment: Ratio of half life in human at 12.5 mg, po in presence of 100 mg of ritonavir to half life in human at 12.5 mg, po; type: ADME, organism-based; conditions: in vivo
[15] = Apparent volume of distribution in terminal phase in healthy human at 12.5 mg, po administered as single dose coadministered with 100 mg of ritonavir; type: ADME, organism-based; conditions: in vivo, read-out: Vz/F
How it was run: (§3)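 Healthy male volunteers, fasted overnight, got one oral dose of BILR 355 in PEG solution with 200 ml water. Ritonavir 100 mg was given 10 h before and again with the dose. Plasma was sampled (EDTA) from predose to 144 h and assayed by validated LC-MS/MS. Cmax and Vz/F came from noncompartmental analysis. Vss/F = CL/F·(MRTp.o. − 1/Ka), with Ka from compartmental modelling.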

Homo sapiens [16] = experiment: Ratio of AUC (0 to infinity) in human at 12.5 mg, po in presence of 100 mg of ritonavir to AUC (0 to infinity) in human at 12.5 mg, po; type: ADME, organism-based; conditions: in vivo
[17] = Half life in healthy human at 12.5 mg, po administered as single dose coadministered with 100 mg of ritonavir; type: ADME, organism-based; conditions: in vivo
[18] = Mean residence time in healthy human at 12.5 mg, po administered as single dose coadministered with 100 mg of ritonavir; type: ADME, organism-based; conditions: in vivo
Homo sapiens [19] = experiment: Toxicity in healthy human assessed as occurrence of diarrhea at 25 mg, po administered as single dose coadministered with 100 mg of ritonavir; type: organism-based; conditions: in vivo
[20] = Mean residence time in healthy human at 62.5 mg, po administered as single dose coadministered with 100 mg of ritonavir; type: ADME, organism-based; conditions: in vivo
[21] = Cmax in healthy human at 50 mg, po administered as single dose coadministered with 100 mg of ritonavir by high-pressure liquid chromatography-tandem mass spectrometry/mass spectrometry method; type: ADME, organism-based; parameters: dose 50 mg, route oral; conditions: in vivo; how it was run: as §3
Homo sapiens [22] = experiment: Toxicity in healthy human assessed as occurrence of vomiting at 75 mg, po administered as single dose relative to control; type: organism-based; conditions: in vivo
[23] = Mean residence time in healthy human at 37.5 mg, po administered as single dose coadministered with 100 mg of ritonavir; type: ADME, organism-based; conditions: in vivo
[24] = Mean residence time in healthy human at 25 mg, po administered as single dose coadministered with 100 mg of ritonavir; type: ADME, organism-based; conditions: in vivo
Homo sapiens [25] = experiment: Toxicity in high fat fed healthy human assessed as occurrence of aphthous stomatitis at 50 mg, po administered as single dose coadministered with 100 mg of ritonavir; type: organism-based; conditions: in vivo
[26] = Apparent volume of distribution at steady state in healthy human at 87.5 mg, po administered as single dose coadministered with 100 mg of ritonavir; type: ADME, organism-based; conditions: in vivo, read-out: Vss/F; how it was run: as §3
[27] = Cmax in healthy human at 12.5 mg, po administered as single dose coadministered with 100 mg of ritonavir by high-pressure liquid chromatography-tandem mass spectrometry/mass spectrometry method; type: ADME, organism-based; parameters: dose 12.5 mg, route oral; conditions: in vivo; how it was run: as §3
[28] = AUC (0 to last) in healthy human at 5 mg, po administered as single dose coadministered with 100 mg of ritonavir; type: ADME, organism-based; parameters: dose 5 mg, time 0 - last, route oral; conditions: plasma; how it was run: as §1
Homo sapiens [29] = experiment: Toxicity in healthy human assessed as occurrence of maculopapular rash at 5 mg, po administered as single dose coadministered with 100 mg of ritonavir; type: organism-based; conditions: in vivo
[30] = Apparent volume of distribution in terminal phase in healthy human at 50 mg, po administered as single dose; type: ADME, organism-based; conditions: in vivo, read-out: Vz/F; how it was run: as §2
Homo sapiens [31] = experiment: Toxicity in healthy human assessed as occurrence of maculopapular rash at 1 mg, po administered as single dose relative to control; type: organism-based; conditions: in vivo
[32] = Apparent volume of distribution at steady state in healthy human at 50 mg, po administered as single dose; type: ADME, organism-based; conditions: in vivo, read-out: Vss/F; how it was run: as §2
Homo sapiens [33] = experiment: Toxicity in healthy human assessed as occurrence of migraine at 25 mg, po administered as single dose relative to control; type: organism-based; conditions: in vivo
Homo sapiens [34] = experiment: Toxicity in healthy human assessed as occurrence of fatigue at 62.5 mg, po administered as single dose coadministered with 100 mg of ritonavir; type: organism-based; conditions: in vivo
[35] = Renal clearance in healthy human at 25 mg, po administered as single dose coadministered with 100 mg of ritonavir by high-pressure liquid chromatography-tandem mass spectrometry/mass spectrometry method; type: ADME, organism-based, Kidney; conditions: in vivo, read-out: CL_renal (converted)

## CCN1c2ncc(CCOc3cc[n+]([O-])c4ccccc34)cc2C(=O)N(C)c2cccnc21 [BILR 355]
[1]
  AUC(0-t): 1680 ng·h/mL
[2]
  CL/F: 122 mL/min
Homo sapiens [3]
  Activity: 0%
Homo sapiens [4]
  Activity: 0%
[5]
  half-life: 11.5 h
Homo sapiens [6]
  Activity: 0%
[7]
  AUC(0-t): 11700 ng·h/mL
Homo sapiens [8]
  Activity: 0%
[9]
  CL renal: 4.92 mL/min
Homo sapiens [10]
  Activity: 0%
[11]
  Vd/F: 956 L
[12]
  CL renal: 4.52 mL/min
Homo sapiens [13]
  Activity: 0%
Homo sapiens [14]
  Ratio: 3.9
[15]
  Vd/F: 149 L
Homo sapiens [16]
  Ratio: 31
[17]
  half-life: 15.9 h
[18]
  MRT: 24.8 h
Homo sapiens [19]
  Activity: 0%
[20]
  MRT: 14 h
[21]
  Cmax: 468 ng/mL
Homo sapiens [22]
  Activity: 0%
[23]
  MRT: 16.9 h
[24]
  MRT: 18.1 h
Homo sapiens [25]
  Activity: 0%
[26]
  Vd/F: 112 L
[27]
  Cmax: 74.1 ng/mL
[28]
  AUC(0-t): 615 ng·h/mL
Homo sapiens [29]
  Activity: 0%
[30]
  Vd/F: 460 L
Homo sapiens [31]
  Activity: 0%
[32]
  Vd/F: 390 L
Homo sapiens [33]
  Activity: 0%
Homo sapiens [34]
  Activity: 0%
[35]
  CL renal: 6.5 mL/min
